Reference: publication PMC5774632 (Science translational medicine, 2017)

Columns and labels:
C57BL/6 mice = experiment: 5FU survival assay; assay type: in vivo, mouse; conditions: for survival in serial 5FU assay: 10-day intervals; for increase in median survival over controls / median survival: 100 mg/kg IP 12 h before each 5FU
Method in brief: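 Female C57BL/6 mice, 8–10 weeks old, got 150 mg/kg 5FU IP once every 7 or 10 days. Test compound was given IP at 50 or 100 mg/kg at 30 minutes, 12 hours and/or 24 hours before each 5FU dose. Mice were monitored daily.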

[1] = system: RB-expressing human cell lines; conditions: vast majority of RB-expressing human cell lines; cited from earlier work
[2] = Terminal half-lives of SCLC standard of care chemotherapy agents; assay type: in vivo; conditions: 4 half-lives
[3] = ref not given; cited from earlier work
murine HSPCs = experiment: In vivo G1T28 dose response and pharmacodynamic assay; parameters: species or system mouse
Method in brief: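 Female C57BL/6 mice, 8–10 weeks old, got a single IP dose of 50 or 100 mg/kg test compound. EdU 10 mg/kg IP followed at 0.5 to 168 h, and BM and thymus were harvested 2 h later. Surface-stained cells were live/dead-labelled, fixed in 5% formalin, permeabilised with saponin and click-stained with Alexa Fluor 555 azide. DNA was stained with 2 μg/ml DAPI before flow cytometry. n = 3–6 mice/dose/time point.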

[4] = Human PK study, first-in-human Phase I, single IV infusion; assay type: in vivo
Method in brief: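 Healthy volunteers got a single IV infusion (6–192 mg/m2), with blood sampled predose and at multiple later times. Plasma was spiked with D3-labelled internal standard and protein-precipitated with acetonitrile, then quantified by validated LC-MS/MS. Calibration was 0.5 to 1,000 ng/mL, weighted (1/x2) linear, LLOQ 0.5 ng/mL. PK parameters were derived by noncompartmental and compartmental methods.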

[5] = Human safety and tolerability assessment, Phase I healthy volunteers; assay type: in vivo
Method in brief: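 Single-centre, double-blind, randomised, placebo-controlled (3:1) single-dose IV study in healthy adults aged 18–60, BMI 18–32 kg/m2, ≥50 kg. Doses were 6, 12, 24, 48, 96 or 192 mg/m2. Subjects stayed in clinic Day −1 to Day 5 and returned Days 7, 10 and 14. Monitoring covered AEs, clinical laboratory tests, vital signs, 12-lead ECG and physical examination. Toxicity was graded by CTCAE v4.0.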

human BM HSPCs = experiment: Human BM proliferation assay; assay type: in vivo; conditions: 192 mg/m^2, 24 hours after dose
Method in brief: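 Healthy volunteers in the 192 mg/m2 single-IV-dose cohort each gave one bone marrow aspirate: predose (n = 5), 24 h (n = 3) or 32 h (n = 4). Lineages were identified by flow cytometry with CD45, CD34, CD14, CD11b, CD71 and CD61. Cell cycle phase (G0/G1 vs S/G2/M) came from DRAQ5 DNA content.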

BM HSCs = experiment: H2B-GFP label dilution assay; assay type: in vivo, mouse
Method in brief: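 Adult homozygous H2B-GFP;M2-rtTA mice got 2 mg/ml doxycycline in drinking water for 6 weeks. Two weeks after withdrawal, vehicle or 150 mg/kg test compound was gavaged 12 h before vehicle or 150 mg/kg 5FU. BM was harvested 4 weeks after 5FU, and Lin−c-Kit+Sca-1+CD150+CD48− HSC H2B-GFP dilution was curve-fitted. PI = daughter cells per labelled HSC; log2(PI) = divisions. Mean ± SD, 3–6 mice, 3 experiments.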

BM progenitors = experiment: Single dose 5FU hematologic recovery and methylcellulose colony formation assay; assay type: in vivo, mouse
HSCs = experiment: Serial 5FU treatment and competitive BM reconstitution assay; assay type: in vivo, mouse; conditions: for long-term reconstitution of PB lineages by donor HSCs, primary transplantation: vs 5FU only
Method in brief: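 Donors were female CD45.1 mice given 4 rounds of PBS or 150 mg/kg 5FU at 3-week intervals; some got 150 mg/kg test compound by gavage (vehicle 50 mM citrate, pH 4.0) 30 min before each 5FU. Eight weeks after the last dose, 500,000 donor BM cells plus 500,000 CD45.2 competitor cells went into C57BL/6 recipients irradiated with 2 × 540 rads. Five donors per group, five recipients each. Lineage chimerism was tracked in PB every 4 weeks for ≥16 weeks.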

[6] = after intraperitoneal injection; cited from earlier work
[7] = after G1T28 treatment, single IP 50 or 100 mg/kg
[8] = human, plasma, intravenous, 192 mg/m2
[9] = G1T28 12 hours before single 5FU, 4 weeks after 5FU
[10] = single agent, 6 weeks after doxycycline removal
[11] = 4 rounds of 5FU at 3-week intervals

CC(=O)c1c(C)c2cnc(Nc3ccc(N4CCNCC4)cn3)nc2n(C2CCCC2)c1=O [palbociclib, reference compound]
survival in serial 5FU assay (C57BL/6 mice): survival benefit
EC50 [1]: > 2000 nM

COc1cc([C@@H]2c3cc4c(cc3[C@@H](O[C@@H]3O[C@@H]5CO[C@@H](C)O[C@H]5[C@H](O)[C@H]3O)[C@H]3COC(=O)[C@H]23)OCO4)cc(OC)c1O [etoposide]
fraction cleared during a 32-hour G1 arrest [2]: approximately 94%
terminal half-life [3]: 7.5 h

N.N.O=C([O-])C1(C(=O)[O-])CCC1.[Pt+2] [carboplatin]
terminal half-life [3]: 6 h

CN1CCN(c2ccc(Nc3ncc4cc5n(c4n3)C3(CCCCC3)CNC5=O)nc2)CC1 [G1T28, trilaciclib]
duration of reduction in EdU incorporation in HSCs before recovery (murine HSPCs; [7]): up to 36 hours
time of minimum EdU incorporation and S/G2/M cell frequency in HSCs (murine HSPCs; [7]): 12 h
EdU incorporation (S-phase cells) in all hematopoietic cell types (murine HSPCs; single IP dose, 12 hours after treatment): dose-dependent reduction in EdU incorporation
end of fast α-phase of elimination ([4]; after end of infusion): approximately 4 h
end of β-phase of elimination ([4]; after end of infusion): approximately 36 h
half-life ([4]; human, plasma, intravenous): 5.32 to 9.28 h
Cmax [4, 8]: 1700 ng/mL
half-life [4, 8]: 12.9 to 14.7 h
Tmax ([4]; human, plasma, iv): 0.25 to 0.47 h
contribution of the terminal phase to the effective half-life ([4]; in vivo): 15-20%
clinical laboratory testing, vital signs, ECG, physical examination, body weight ([5]; all treatment groups): no clinically relevant changes
most frequently reported TEAEs ([5]; single IV infusion): headache and nausea
severe or life-threatening TEAEs ([5]; single IV infusion): No TEAEs of severe or life-threatening intensity were reported
tolerability ([5]; single IV infusion, all test doses): well tolerated
peripheral blood cell counts ([5]; single dose, up to 14 days after infusion): did not significantly alter
reduction in S/G2/M cell frequency of total BM cells (human BM HSPCs): 45%
increase in median survival over controls (C57BL/6 mice; 5FU at 7-day intervals): 55%
median survival (C57BL/6 mice; 5FU at 7-day intervals): 28 days
increase in median survival over controls (C57BL/6 mice; 5FU at 10-day intervals): 125%
median survival (C57BL/6 mice; 5FU at 10-day intervals): 63 days
survival protection (C57BL/6 mice; 10-day assay, G1T28 30 minutes before each 5FU): Marked protection
survival protection over treatment at −30 min alone (C57BL/6 mice; 10-day assay, G1T28 given twice, −24 h and −30 min): no additional protection
average number of HSC divisions (BM HSCs; [9]): 4.6 ± 0.4 divisions
proliferation index (PI) (BM HSCs; [9]): 25.2 ± 4.7
average number of HSC divisions (BM HSCs; [10]): 2.4 ± 1.0 divisions
proliferation index (PI) (BM HSCs; [10]): 6.2 ± 2.6
colony-forming cells surviving (BM progenitors; 1 and 2 days after 5FU treatment): increased the number of colony-forming cells
PB count recovery (BM progenitors; G1T28 30 minutes before single 5FU): significantly accelerated the PB count recovery
long-term reconstitution of PB lineages by donor HSCs, primary transplantation (HSCs; [11]): enhanced reconstitution of all lineages
reconstitution in secondary recipients (HSCs; secondary transplantation 32 weeks after initial transplantation): significantly greater overall reconstitution

O=c1[nH]cc(F)c(=O)[nH]1 [5FU, 5-fluorouracil, reference compound]
average number of HSC divisions (BM HSCs; [10]): 5.3 ± 0.5 divisions
proliferation index (PI) (BM HSCs; [10]): 41.3 ± 5.4
plasma t1/2 [6]: 0.167 to 0.333 h

CN(C)C(=O)c1cc2cnc(Nc3ccc(N4CCNCC4)cn3)nc2n1C1CCCC1 [ribociclib, reference compound]
survival in serial 5FU assay (C57BL/6 mice): survival benefit

B1: pegfilgrastim (protein, chains of the INN, looked up)
chain: TPLGPASSLPQSFLLKCLEQVRKIQGDGAALQEKLCATYKLCHPEELVLLGHSLGIPWAPLSSCPSQALQLAGCLSQLHSGLFLYQGLLQALEGISPELGPTLDTLQLDVADFATTIWQQMEELGMAPALQPTQGAMPAFASAFQRRAGGVLVASHLQSFLEVSYRVLRHLAQP
modifications: PEG
survival in serial 5FU assay (C57BL/6 mice): survival benefit
long-term HSC function, combined use of pegfilgrastim with G1T28 (HSCs; [11]): abolished the HSC protective effect of G1T28
long-term reconstitution of PB lineages by donor HSCs, primary transplantation (HSCs; [11]): did not benefit long-term HSC function
